From ChEMBL document CHEMBL1127367, “Antiproliferative properties of polyamine analogues: a structure-activity study” (J Med Chem, 1994)

Legend:
[1] = test system: L1210; assay: Compound was evaluated for its impact on putrescine (Put) levels after 48 hr at concentration 0.3 uM; format: functional, Mus musculus
How it was run: (§1)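 L1210 suspension cultures were grown in RPMI-1640 with 10% NuSerum, 2% HEPES-MOPS and 1 mM aminoguanidine (37 °C, 5% CO2). Log-phase cells were treated for 48 h, then washed twice in cold RPMI-1640 and pelleted. Pellets were extracted with 0.6 N perchloric acid, and supernatants were held at −20 °C until HPLC. Polyamine levels are given as % of untreated controls.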

[2] = test system: L1210; assay: In vitro inhibition of L1210 growth after 48 hours.; format: functional, cell-based; details: Mus musculus, L1210, 48 h
How it was run: (§2)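 Log-phase L1210 cultures (0.5–1.0 × 10^5 cells/mL) treated with analogue diluted in sterile water and filter-sterilized. After 48 h, cells were reseeded and grown a further 48 h for the 96 h point. Cells counted by Coulter counter. % growth = (treated − inoculum)/(untreated − inoculum) × 100.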

[3] = test system: L1210; assay: Compound was evaluated for its impact on putrescine (Put) levels after 48 hr at concentration 1.5 uM; format: functional, Mus musculus; how it was run: as §1
[4] = test system: L1210; assay: Compound was evaluated for its impact on spermidine levels after 48 hr at concentration 0.3 uM; format: functional, Mus musculus; how it was run: as §1
[5] = target: T1, Ornithine decarboxylase (Mus musculus) (UniProt P00860); assay: Inhibition of ornithine decarboxylase (ODC) activity; format: functional; parameters: concentration or dose not given beside the values
T1 sequence (whole entry): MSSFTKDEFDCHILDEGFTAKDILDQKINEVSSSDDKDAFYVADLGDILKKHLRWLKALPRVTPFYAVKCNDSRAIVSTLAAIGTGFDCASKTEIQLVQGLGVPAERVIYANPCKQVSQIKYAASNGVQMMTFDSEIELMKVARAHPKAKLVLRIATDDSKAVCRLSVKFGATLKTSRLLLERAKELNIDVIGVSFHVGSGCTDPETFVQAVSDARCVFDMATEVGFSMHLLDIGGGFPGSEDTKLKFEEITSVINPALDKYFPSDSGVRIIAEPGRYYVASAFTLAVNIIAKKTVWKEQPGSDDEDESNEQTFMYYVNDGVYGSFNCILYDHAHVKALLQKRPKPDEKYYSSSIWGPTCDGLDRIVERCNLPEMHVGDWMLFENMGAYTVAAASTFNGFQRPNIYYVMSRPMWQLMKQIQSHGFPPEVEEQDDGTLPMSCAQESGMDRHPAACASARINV

[6] = test system: L1210; assay: Compound level in L1210 cells after 48 hours of incubation at initial concentration of 0.3 uM is expressed as nmol/10e6 cells; format: functional, Mus musculus
How it was run: (§3)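 Murine L1210 leukemia cells were kept in logarithmic growth as a suspension in RPMI-1640 with 10% NuSerum, 2% HEPES-MOPS buffer and 1 mM aminoguanidine, at 37 °C under 5% CO2. Log-phase cells were exposed to the analogue for 48 h. Intracellular analogue content is reported per 10^6 cells.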

[7] = test system: L1210; assay: Inhibition of radiolabeled spermidine uptake into L1210 cells in vitro.; format: functional, cell-based, Mus musculus
[8] = test system: L1210; assay: In vitro inhibition of L1210 growth after 96 hours.; format: functional, cell-based; details: Mus musculus, L1210, 96 h; how it was run: as §2
[9] = test system: L1210; assay: Compound level in L1210 cells after 48 hours of incubation at initial concentration of 1.5 uM is expressed as nmol/10e6 cells; format: functional, Mus musculus; how it was run: as §3
[10] = target: T2, S-adenosylmethionine decarboxylase proenzyme 1 (Mus musculus) (UniProt P0DMN7); assay: Inhibition of S-Adenosyl-methionine decarboxylase (AdoMetDC) activity; format: functional; parameters: concentration or dose not given beside the values
T2 sequence (whole entry): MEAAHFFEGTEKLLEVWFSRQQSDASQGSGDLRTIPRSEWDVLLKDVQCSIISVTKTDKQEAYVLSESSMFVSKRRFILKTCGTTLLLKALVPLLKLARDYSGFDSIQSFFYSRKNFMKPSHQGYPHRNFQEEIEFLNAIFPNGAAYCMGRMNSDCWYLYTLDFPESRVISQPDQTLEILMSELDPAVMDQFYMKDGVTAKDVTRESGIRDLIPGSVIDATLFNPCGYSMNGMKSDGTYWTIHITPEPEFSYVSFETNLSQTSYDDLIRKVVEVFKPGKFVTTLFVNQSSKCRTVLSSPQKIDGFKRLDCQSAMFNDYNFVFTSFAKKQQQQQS

[11] = target: Spermidine/spermine N(1)-acetyltransferase (SAT) (Mus musculus) (UniProt Q6P8J2+P48026); assay: […] spermidine/spermine N1-Acetyltransferase (SSAT) activity; format: functional; parameters: concentration or dose not given beside the values
Chain of Spermidine/spermine N(1)-acetyltransferase (SAT) (Mus musculus) (P48026 whole entry, looked up): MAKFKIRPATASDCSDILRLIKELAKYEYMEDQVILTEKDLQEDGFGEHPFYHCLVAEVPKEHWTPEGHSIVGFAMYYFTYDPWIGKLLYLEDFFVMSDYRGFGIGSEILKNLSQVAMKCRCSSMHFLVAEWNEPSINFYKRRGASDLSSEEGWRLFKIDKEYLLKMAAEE
Chain of Spermidine/spermine N(1)-acetyltransferase (SAT) (Mus musculus) (Q6P8J2 whole entry, looked up): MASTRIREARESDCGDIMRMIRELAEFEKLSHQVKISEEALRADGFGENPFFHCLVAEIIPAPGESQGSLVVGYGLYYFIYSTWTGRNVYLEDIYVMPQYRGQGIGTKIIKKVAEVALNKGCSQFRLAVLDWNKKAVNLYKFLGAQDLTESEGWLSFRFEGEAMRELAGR

[12] = test system: L1210; assay: Compound was evaluated for its impact on spermine levels after 48 hr at concentration 0.3 uM; format: functional, Mus musculus; how it was run: as §1
[13] = test system: L1210; assay: Compound was evaluated for its impact on spermine levels after 48 hr at concentration 1.5 uM; format: functional, Mus musculus
How it was run: (§4)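 Murine L1210 leukemia cells in log-phase suspension (RPMI-1640, 10% NuSerum, 2% HEPES-MOPS, 1 mM aminoguanidine, 37 °C, 5% CO2) exposed to analogue for 48 h. Cells washed twice in cold RPMI-1640, extracted with 0.6 N perchloric acid, and polyamines quantified by HPLC. Spermine is reported as % of untreated control.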

[14] = test system: L1210; assay: Compound was evaluated for its impact on spermidine levels after 48 hr at concentration 1.5 uM; format: functional, Mus musculus; how it was run: as §1
[15] = test system: L1210; assay: Compound level in L1210 cells after 48 hours of incubation at initial concentration of 10 uM is expressed as nmol/10e6 cells; format: functional, Mus musculus; how it was run: as §3
[16] = test system: L1210; assay: Compound was evaluated for its impact on spermidine levels after 48 hr at concentration 10 uM; format: functional, Mus musculus; how it was run: as §1
[17] = test system: L1210; assay: Compound was evaluated for its impact on spermine levels after 48 hr at concentration 10 uM; format: functional, Mus musculus; how it was run: as §4
[18] = test system: L1210; assay: Compound was evaluated for its impact on putrescine (Put) levels after 48 hr at concentration 10 uM; format: functional, Mus musculus; how it was run: as §1
[19] = test system: L1210; assay: Compound level in L1210 cells after 48 hours of incubation at initial concentration of 500 uM is expressed as nmol/10e6 cells; format: functional, Mus musculus; parameters: unit: nmol/10^6 cells
[20] = test system: L1210; assay: Compound was evaluated for its impact on spermidine levels after 48 hr at concentration 100 uM; format: functional, Mus musculus
[21] = test system: L1210; assay: Compound was evaluated for its impact on spermine […] levels after 48 hr at concentration 10 uM; format: functional, Mus musculus; how it was run: as §1
[22] = test system: L1210; assay: Compound level in L1210 cells after 48 hours of incubation at initial concentration of 100 uM is expressed as nmol/10e6 cells; format: functional, Mus musculus; parameters: unit: nmol/10^6 cells
[23] = target: T1, Ornithine decarboxylase (Mus musculus); assay: Effect of compound on ornithine decarboxylase (ODC) activity expressed as percent of untreated control for ODC (1 uM at 4 h(or 48h))
How it was run: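 L1210 cells exposed to 1 μM analogue for 4 h, or for 48 h in some cases. ODC activity measured as 14CO2 released from [14C]carboxyl-labeled L-ornithine and expressed as % of untreated control.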

[24] = test system: L1210; assay: Compound was evaluated for its impact on spermine levels after 48 hr at concentration 100 uM; format: functional, Mus musculus
[25] = test system: L1210; assay: Compound was evaluated for its impact on putrescine (Put) levels after 48 hr at concentration 100 uM; format: functional, Mus musculus

Question: How did the Polyamine [1] turn out when `CCNCCCCNCCCCNCCCNCC` was run?
Answer: 40%

Question: What about the IC50 [2] of the same molecule?
Answer: 300 nM

Question: What about the Polyamine [3] of the same molecule?
Answer: 0%

Question: What about the Polyamine [4] of the same molecule?
Answer: 47%

Question: And the Activity [5]?
Answer: 5%

Question: And the Activity [6]?
Answer: 0.27

Question: And the Ki [7]?
Answer: 8 µM

Question: And the IC50 [8]?
Answer: 80 nM

Question: What about the Activity [9] of the same molecule?
Answer: 0.64

Question: And the Activity [10]?
Answer: 37%

Question: What about the Activity [11] of the same molecule?
Answer: 370%

Question: And the Polyamine [12]?
Answer: 65%

Question: What about the Polyamine [13] of the same molecule?
Answer: 18%

Question: What about the Polyamine [14] of the same molecule?
Answer: 0%

Question: How did the IC50 [2] turn out when `CCNCCCCNCCCCNCCCCNCC` [DIETHYLHOMOSPERMINE] was run?
Answer: 200 nM

Question: What about the Activity [5] of the same molecule?
Answer: 7%

Question: What about the Activity [15] of the same molecule?
Answer: 2.94

Question: What about the Polyamine [16] of the same molecule?
Answer: 0%

Question: And the Ki [7]?
Answer: 1.4 µM

Question: What about the IC50 [8] of the same molecule?
Answer: 70 nM

Question: What about the Polyamine [17] of the same molecule?
Answer: 61%

Question: What about the Activity [10] of the same molecule?
Answer: 41%

Question: And the Activity [11]?
Answer: 140%

Question: And the Polyamine [18]?
Answer: 0%

Question: Which results are given for `CCNCCCNCCCNCCCNCC` [BIS(ETHYL)NORSPERMINE]?
Answer: Activity [19]: 1.59; IC50 [2]: > 100000 nM; Polyamine [20]: 6%; Polyamine [21]: 31%; Polyamine [16]: 14%; Activity [22]: 2.44; Activity [23]: 10%; Ki [7]: 17 µM; IC50 [8]: 2000 nM; Polyamine [24]: 30%; Activity [10]: 42%; Activity [11]: 1500%; Polyamine [25]: 0%; Polyamine [18]: 30%
